Measured values as given in ChEMBL document CHEMBL4346672, “Antimicrobial and KPC/AmpC inhibitory activity of functionalized benzosiloxaboroles” (Eur J Med Chem, 2019).
Values after ≈ are worked out from the molar mass of the structure shown.

How the values were obtained:
[1] = tested on: Klebsiella pneumoniae 700603; assay: Inhibition of extended-spectrum beta lactamase in Klebsiella pneumoniae ATCC 700603 assessed as potentiation of cefotaxime-induced antibacterial activity by measuring diameter of zone inhibition at 0.3 mg incubated for 18 hrs in presence of 10 ug cefotaxime by CLSI disc diffusion method (Rvb=19 mm)
Method in brief: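 EUCAST ESBL combination disc test on Mueller-Hinton agar. Zones were compared between a ceftazidime or cefotaxime disc alone and the same disc plus agent at 0.3 mg per disc. Clavulanic acid discs at 0.01 mg per disc served as reference. Plates were incubated at 35 °C for 18 h. A difference of at least 5 mm was counted as inhibition.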

Klebsiella pneumoniae = assay: Inhibition of beta lactamase CMY-2 in Klebsiella pneumoniae 78 assessed as potentiation of ceftazidime-induced antibacterial activity by measuring ceftazidime MIC at 16 mg/L incubated for 18 hrs by broth dilution method (reference value: >[…] mg/L)
Enterococcus faecium = assay: Bactericidal activity against Enterococcus faecium ATCC 6057 measured after 18 hrs by CLSI broth dilution method; assay type: functional; conditions: ATCC 6057, 18 h
Method in brief: (§1)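 Strains stored at -80 °C and subcultured twice on tryptic soy agar before testing. Compounds dissolved in DMSO. […] MBC then determined per CLSI recommendations.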

[2] = tested on: Bordetella bronchiseptica; assay: Bactericidal activity against Bordetella bronchiseptica ATCC 4617 measured after 18 hrs by CLSI broth dilution method; assay type: functional; conditions: ATCC 4617, 18 h; method in brief: as §1
Burkholderia cepacia = assay: Bactericidal activity against Burkholderia cepacia ATCC 25416 measured after 18 hrs by CLSI broth dilution method; assay type: functional; conditions: ATCC 25416, 18 h; method in brief: as §1

Structure (SMILES) | inhibition zone (IZ) [1] | MIC (Klebsiella pneumoniae) | MBC (Enterococcus faecium) | MBC [2] | MBC (Burkholderia cepacia)
C[Si]1(C)OB(O)c2c(F)c(F)c(F)c(F)c21 | 19 mm | 64 µg/mL | – | – | –
C[Si]1(C)OB(O)c2ccc(C(F)(F)F)cc21 | – | – | 50 µg/mL (≈ 203 µM) | – | –
C[Si]1(C)OB(O)c2ccc(F)c(F)c21 | 19 mm | 64 µg/mL | – | – | –
C[Si]1(C)OB(O)c2ccc(B(O)O)cc21 | 19 mm | 64 µg/mL | 400 µg/mL (≈ 1800 µM) | – | –
C[Si]1(C)OB(O)c2cc3c(c(F)c21)COB3O | 19 mm | > 64 µg/mL | – | – | –
C[Si]1(C)OB(O)c2c(F)c3c(c(F)c21)B(O)OC3 | 19 mm | > 64 µg/mL | – | 400 µg/mL (≈ 1480 µM) | 100 µg/mL (≈ 371 µM)
